In ChEMBL document CHEMBL4270630:

Columns and labels:
[1] = tested on: Influenza B virus; assay: Antiviral activity against Influenza B virus B/Ned/537/05 infected in MDCK cells assessed as reduction in virus-induced cytopathic effect after 3 days by microscopic method; format: functional, organism-based; conditions: B/Ned/537/05, MDCK, 72 h
Method in brief: (§1)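 Semi-confluent MDCK cells were infected at an MOI of 0.0004 PFU/cell in Ultra-MDCK infection medium with 2 μg/mL TPCK-trypsin, together with compounds. After 3 days at 35 °C, CPE was scored by microscopy and confirmed by MTS formazan viability. Values are means of two to five independent tests.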

[2] = tested on: H3N2 subtype; assay: Antiviral activity against Influenza A virus A/HK/7/87(H3N2) infected in MDCK cells assessed as reduction in virus-induced cytopathic effect after 3 days by microscopic method; format: functional, organism-based; conditions: A/Hong Kong/7/1987(H3N2), 72 h
Method in brief: as §1, with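 “viability. EC50 is the concentration giving 50% inhibition of virus-induced CPE.” for “viability.”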

[3] = Cytotoxicity against MDCK cells assessed as alteration in cell morphology after 3 days by microscopic method; format: cell-based, Canis lupus familiaris; conditions: dog
Method in brief: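 Mock-infected MDCK cells were treated with compounds in parallel with the antiviral assay, 3 days at 35 °C. MCC is the concentration causing minimal change in cell morphology by microscopy. CC50 is the 50% cytotoxic concentration by MTS formazan viability assay.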

[4] = tested on: Influenza A virus; assay: Antiviral activity against Influenza A virus A/PR/8/34(H1N1) infected in MDCK cells after 3 days by MTS assay; format: functional, organism-based, A/Puerto Rico/8/1934(H1N1); conditions: Influenza A virus, A/Puerto Rico/8/1934(H1N1), MDCK, 72 h
Method in brief: as §1, with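 “viability. EC50 is the concentration giving 50% inhibition of virus-induced CPE.” for “viability.”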

[5] = tested on: Influenza A virus; assay: Antiviral activity against Influenza A virus A/Virginia/ATCC3/2009(H1N1pdm) infected in MDCK cells assessed as reduction in virus-induced cytopathic effect after 3 days by microscopic method; format: functional, organism-based, Influenza A virus (A/Virginia/03/2009(H1N1)); conditions: 72 h
Method in brief: as §1, with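 “viability. EC50 is the concentration giving 50% inhibition of virus-induced CPE.” for “viability.”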

[6] = tested on: Influenza A virus; assay: Antiviral activity against Influenza A virus A/PR/8/34(H1N1) GFP-fused pseudotyped lentiviral particle expressing H1-HA/N1-NA infected in MDCK cells assessed as inhibition of pseudoparticle entry at 2 uM after 3 days by flow cytometry relative to control; format: functional; conditions: A/Puerto Rico/8/1934(H1N1), 72 h
Method in brief: (§2)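 MDCK cells were seeded at 7500/well and one day later were exposed to compounds plus GFP lentiviral pseudoparticles bearing A/PR/8/34 H1-HA and N1-NA, with HA0 activated by trypsin. After 3 days the cells were trypsinized, fixed in paraformaldehyde and analysed for GFP by flow cytometry. Entry inhibition was taken as the reduction in GFP signal. Data are the mean ± SEM of four independent experiments.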

[7] = tested on: Influenza A virus; assay: Antiviral activity against Influenza A virus A/PR/8/34(H1N1) infected in MDCK cells assessed as reduction in virus-induced cytopathic effect after 3 days by microscopic method; format: functional, organism-based, A/Puerto Rico/8/1934(H1N1); conditions: Influenza A virus, A/Puerto Rico/8/1934(H1N1), MDCK, 72 h
Method in brief: as §1, with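 “viability. EC50 is the concentration giving 50% inhibition of virus-induced CPE.” for “viability.”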

[8] = tested on: H3N2 subtype; assay: Antiviral activity against Influenza A virus A/HK/7/87(H3N2) infected in MDCK cells after 3 days by MTS assay; format: functional, organism-based; conditions: A/Hong Kong/7/1987(H3N2), 72 h
Method in brief: as §1, with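 “viability. EC50 is the concentration giving 50% inhibition of virus-induced CPE.” for “viability.”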

[9] = tested on: Influenza A virus; assay: Antiviral activity against Influenza A virus A/Virginia/ATCC3/2009(H1N1pdm) infected in MDCK cells after 3 days by MTS assay; format: functional, organism-based, Influenza A virus (A/Virginia/03/2009(H1N1)); conditions: 72 h
Method in brief: as §1, with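 “viability. EC50 is the concentration giving 50% inhibition of virus-induced CPE.” for “viability.”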

[10] = tested on: Influenza A virus; assay: Antiviral activity against Influenza A virus A/PR/8/34(H1N1) GFP-fused pseudotyped lentiviral particle expressing H1-HA/N1-NA infected in MDCK cells assessed as inhibition of pseudoparticle entry at 10 uM after 3 days by flow cytometry relative to control; format: functional; conditions: A/Puerto Rico/8/1934(H1N1), 72 h; method in brief: as §2
[11] = tested on: Influenza B virus; assay: Antiviral activity against Influenza B virus B/Ned/537/05 infected in MDCK cells after 3 days by MTS assay; format: functional, organism-based; conditions: B/Ned/537/05, MDCK, 72 h; method in brief: as §1
[12] = tested on: MDCK; assay: (§3) Cytotoxicity against MDCK cells assessed as reduction in cell viability after 3 days by MTS assay; format: cell-based, Canis lupus familiaris; conditions: dog, mdck, 72 h
[13] = tested on: Influenza B virus; assay: Antiviral activity against Influenza B virus B/HK/05/72 infected in MDCK cells assessed as reduction in virus-induced cytopathic effect after 3 days by microscopic method; format: functional, organism-based; conditions: B/Hong Kong/05/1972, MDCK, 72 h
Method in brief: as §1, with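 “viability. EC50 is the concentration giving 50% inhibition of virus-induced CPE.” for “viability.”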

[14] = tested on: Influenza B virus; assay: Antiviral activity against Influenza B virus B/HK/05/72 infected in MDCK cells after 3 days by MTS assay; format: functional, organism-based; conditions: B/Hong Kong/05/1972, MDCK, 72 h
Method in brief: as §1, with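 “viability. EC50 is the concentration giving 50% inhibition of virus-induced CPE.” for “viability.”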

[15] = as §3; format: cell-based, Canis lupus familiaris; conditions: dog, MDCK cells
[16] = Cytotoxicity against HEL299 cells assessed as changes in cell morphology after 5 days by microscopic method; format: cell-based, HEL 299; conditions: human
Method in brief: (§4)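 Confluent HEL 299 cells in medium with 2% FCS were exposed to HCoV-229E (100 CCID50/well) together with compounds and held for 5 days at 35 °C. EC50 (CPE reduction) and MCC (minimal morphology change) were determined by microscopy. SI is MCC/EC50.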

[17] = tested on: Human coronavirus 229E; assay: Antiviral activity against Human coronavirus 229E infected in human A549 cells assessed as reduction in virus RNA level after 3 days by qRT-PCR method; format: functional; conditions: A549, 72 h
Method in brief: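 Confluent A549 cells were infected with HCoV-229E in 2% FCS medium with compounds present. The inoculum was removed at 1 h and compounds were kept on at 35 °C. Supernatants were harvested at day 3, lysed at 75 °C for 10 min, and viral genome copies counted by one-step qRT-PCR.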

[18] = tested on: Human coronavirus 229E; assay: Antiviral activity against Human coronavirus 229E infected in HEL299 cells assessed as reduction in virus induced cytopathic effect after 5 days by microscopic method; format: functional, organism-based; conditions: HEL 299, 120 h; method in brief: as §4
[19] = Cytotoxicity against human A549 cells assessed as changes in cell morphology after 3 days by microscopic method; format: cell-based
Method in brief: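 Mock-infected A549 cells were incubated with compounds for 3 days. MCC is the concentration causing minimal change in cell morphology by microscopy.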

[20] = Selectivity index, ratio of MCC for HEL299 cells to EC50 for Human coronavirus 229E infected in HEL299 cells; format: toxicity, cell-based; conditions: read-out: Selectivity Index; method in brief: as §4

Compound	EC50 [1] [µM]	EC50 [2] [µM]	MCC at 72 h [3] [µM]	EC50 [4] [µM]	EC50 [5] [µM]	inhibition at 2 µM [6] [%]	EC50 [7] [µM]	EC50 [8] [µM]	EC50 [9] [µM]	EC50 [11] [µM]	CC50 [12] [µM]	also measured
CCCCCCCCCCOCc1cn(CCOCCOCCOCCOCc2cn([C@H]3C(=O)N[C@@H]4Cc5ccc(c(Cl)c5)Oc5cc6cc(c5O)Oc5ccc(cc5Cl)[C@@H](O[C@@H]5O[C@H](CO)[C@@H](O)[C@H](O)[C@H]5NC(C)=O)[C@H]5NC(=O)[C@H](NC(O)[C@@H]6NC(=O)[C@@H](NC4=O)c4cc(O)cc(c4)Oc4cc3ccc4O)c3ccc(O)c(c3)-c3c(O)cc(O)cc3[C@H](C(=O)O)NC5=O)nn2)nn1 (some centres undefined)	> 100	1.6	≥ 20	1.5	1.8	56	1.6	1.3	1.8	< 0.8	≥ 82	inhibition at 10 µM [10]: 92%
CCCCCCCCO[C@@H]1[C@@H](OCCCCCCCC)[C@@H](OC)O[C@H](COCCOCCOCCOCCOCc2cn([C@H]3C(=O)N[C@@H]4Cc5ccc(c(Cl)c5)Oc5cc6cc(c5O)Oc5ccc(cc5Cl)[C@@H](O[C@@H]5O[C@H](CO)[C@@H](O)[C@H](O)[C@H]5NC(C)=O)[C@H]5NC(=O)[C@H](NC(O)[C@@H]6NC(=O)[C@@H](NC4=O)c4cc(O)cc(c4)Oc4cc3ccc4O)c3ccc(O)c(c3)-c3c(O)cc(O)cc3[C@H](C(=O)O)NC5=O)nn2)[C@H]1OCc1ccc(OC)cc1 (some centres undefined)	–	1.8	20	1.2	1.4	54	0.8	1.2	< 0.8	–	–	EC50 [13]: > 100 µM; EC50 [14]: > 100 µM; CC50 at 72 h [15]: 11 µM
CCCCCCCCCCCCS(=O)(=O)N[C@H]1C(=O)N[C@@H]2Cc3ccc(c(Cl)c3)Oc3cc4cc(c3O)Oc3ccc(cc3Cl)[C@@H](O[C@@H]3O[C@H](CO)[C@@H](O)[C@H](O)[C@H]3NC(C)=O)[C@H]3NC(=O)[C@H](NC(O)[C@@H]4NC(=O)[C@@H](NC2=O)c2cc(O)cc(c2)Oc2cc1ccc2O)c1ccc(O)c(c1)-c1c(O)cc(O)cc1[C@H](C(=O)O)NC3=O (some centres undefined)	< 0.8	< 0.8	4	0.8	> 100	–	0.4	< 0.8	1.6	< 0.8	4.5	MCC at 120 h [16]: 20 µM; EC90 [17]: 2.8 µM; EC99 [17]: 4.7 µM; EC50 [18]: 1.8 µM; MCC at 72 h [19]: 50 µM; selectivity ratio [20]: 13
